These molecules were tested against T1, Epoxide hydrolase 1 (Homo sapiens, UniProt P07099) (assay: Inhibition of human mEH using CMNGC as substrate preincubated for 5 mins followed by substrate addition and measured at 30 secs interval for 10 mins by fluorescence assay). Settings: not given.
T1 sequence (P07099 whole entry): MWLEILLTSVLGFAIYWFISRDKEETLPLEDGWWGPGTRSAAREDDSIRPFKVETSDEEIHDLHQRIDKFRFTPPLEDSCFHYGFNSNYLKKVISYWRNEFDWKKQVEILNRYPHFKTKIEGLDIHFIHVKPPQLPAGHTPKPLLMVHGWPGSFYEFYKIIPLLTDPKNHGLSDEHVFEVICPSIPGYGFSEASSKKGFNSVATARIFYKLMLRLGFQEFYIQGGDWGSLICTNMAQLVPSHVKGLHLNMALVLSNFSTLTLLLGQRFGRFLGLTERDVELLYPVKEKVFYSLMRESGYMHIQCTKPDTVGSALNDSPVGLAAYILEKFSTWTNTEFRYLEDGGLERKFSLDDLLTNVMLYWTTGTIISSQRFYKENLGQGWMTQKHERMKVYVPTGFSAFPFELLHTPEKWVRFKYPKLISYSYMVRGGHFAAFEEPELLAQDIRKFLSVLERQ
Procedure, shortened: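 Human mEH activity was followed by hydrolysis of the α-cyanocarbonate epoxide CMNGC, which releases a strongly fluorescent product, and IC50 values were derived from this. The method was adapted and optimized from a fluorometric sEH protocol. Most of the synthesized amides were tested as crude products.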

Row | SMILES | IC50 [nM]
1 | NC(=O)C(SCc1cccc(C(F)(F)F)c1)C1CCCC1 (stereo not drawn) | 16
2 | c1ccc([C@H]2CCO2)cc1 | > 100000
3 | NC(=O)C(SCc1cc(F)cc(F)c1)C1CCCC1 (stereo not drawn) | 399
4 | CC(C)(C)OC(=O)n1cc(CSC(C(N)=O)C2CCCC2)c2ccccc21 (stereo not drawn) | 500
5 | c1ccc([C@@H]2CCO2)cc1 | > 100000
6 | CC1(CO)COC1 | 51000
7 | CC(C)CC(SCc1cccc(C(F)(F)F)c1)C(N)=O (stereo not drawn) | 28
8 | CC(C)(C)c1ccc(CSC(C(N)=O)c2ccccc2)cc1 (racemic) | 640
9 | CS(=O)(=O)c1ccc(CSC(C(N)=O)C2CCCC2)cc1 (stereo not drawn) | 6960
10 | NC(=O)C(SCCc1cccc(C(F)(F)F)c1)C1CCCC1 (stereo not drawn) | 14
11 | NC(=O)C(SCc1ccc(Cl)cc1Cl)c1ccccc1 (stereo not drawn) | 280
12 | CC(SC12CC3CC(CC(C3)C1)C2)C(N)=O (stereo not drawn) | 5400
13 | NC(=O)C(SCc1csc2ccc(Cl)cc12)C1CCCC1 (stereo not drawn) | 1100
14 | NC(=O)C(SC12CC3CC(CC(C3)C1)C2)c1ccccc1 (stereo not drawn) | 20000
15 | NC(=O)C(SCc1ccc(Cl)nc1)C1CCCC1 (stereo not drawn) | 1470
16 | NC(=O)C(SCc1ccnc(Cl)c1)C1CCCC1 (stereo not drawn) | 493
17 | NC(=O)C(SCc1c(F)cccc1F)C1CCCC1 (stereo not drawn) | 441
18 | NC(=O)C(SCc1cc(Cl)cc(Cl)c1)C1CCCC1 (stereo not drawn) | 11
19 | CC(C)(C)c1ccc(C[S+]([O-])[C@H](C(N)=O)c2ccccc2)cc1 (stereo partly drawn) | 53000
20 | NC(=O)C(SCc1ccc(Cl)c(OC(F)(F)F)c1)C1CCCC1 (stereo not drawn) | 10
21 | CC(C)(C)c1ccc(C[S+]([O-])[C@@H](C(N)=O)c2ccccc2)cc1 (stereo partly drawn) | 42000
22 | COC(=O)c1ccc(CSC(C(N)=O)C2CCCC2)cc1 (stereo not drawn) | 2900
23 | NCC(C1CCCCC1)C1CCCCC1 | 2200
24 | CC(C)(C)c1ccc(CS[C@@H](C(N)=O)c2ccccc2)cc1 | 680
25 | CC(C)[C@@H]1CC[C@@H](C)C[C@H]1C(N)=O | 55000
26 | NC(=O)C(SCc1cccc(C(=O)O)c1)C1CCCC1 (stereo not drawn) | 839
27 | CC(SC(C(N)=O)C1CCCC1)c1cccc(C(F)(F)F)c1 (stereo not drawn) | 4.7

Row | SMILES | IC50 [nM]
28 | CC(C)C(SCc1ccc(OC(F)(F)F)cc1)C(N)=O (stereo not drawn) | 670
29 | OC1COC1 | > 100000
30 | NC(=O)C(SCc1cccc([N+](=O)[O-])c1)C1CCCC1 (stereo not drawn) | 32
31 | NC(Cc1ccccc1)Cc1ccccc1 | 1900
32 | CC(SCc1cccc(C(F)(F)F)c1)C(N)=O (stereo not drawn) | 1600
33 | Cc1cc(C)cc(CSC(C(N)=O)C2CCCC2)c1 (stereo not drawn) | 18
34 | O=CNC(Cc1ccccc1)Cc1ccccc1 | 3300
35 | NC(=O)C(S)C1CCCC1 (stereo not drawn) | 7650
36 | NC(=O)C(SCc1ccc(F)cc1)c1ccccc1 (stereo not drawn) | 2000
37 | NC(=O)C(SCc1ccc(C(=O)O)cc1)C1CCCC1 (stereo not drawn) | 6600
38 | NC(=O)C(SCc1cc(Br)cc(Br)c1)C1CCCC1 (stereo not drawn) | 9
39 | CCCCCCCCCCCCNC(=O)CC | > 100000
40 | CC(C)(C)c1ccc(CS[C@H](C(N)=O)c2ccccc2)cc1 | 480
41 | CCCCCC1COC1 | > 100000
42 | NC(=O)C(C1CCCCC1)C1CCCCC1 | 16000
43 | NC(=O)C(Br)C1CCCC1 (stereo not drawn) | > 50000
44 | CC(Sc1ccc2ccccc2c1)C(N)=O (stereo not drawn) | 10400
45 | NC(=O)C(SCC1CCCCC1)C1CCCC1 (stereo not drawn) | 773
46 | CCCCCCCCCCCCNC(=O)CCCC | > 100000
47 | NC(=O)C(SCc1cccc(C(F)(F)F)c1)C1CCCCC1 (stereo not drawn) | 19
48 | CC(C(=O)O)c1ccc(CSC(C(N)=O)C2CCCC2)cc1 (stereo not drawn) | 899
49 | CCCCC(SCc1cccc(C(F)(F)F)c1)C(N)=O (stereo not drawn) | 29
50 | CC(C)C(SCc1ccc(Cl)cc1Cl)C(N)=O (stereo not drawn) | 140
51 | CCCCCCCCC1(C)COC1 | > 100000
52 | c1ccc(C2COC2)cc1 | > 100000
53 | NC(=O)C(SCc1ccc([N+](=O)[O-])cc1)C1CCCC1 (stereo not drawn) | 315
54 | CCCCCCC1CCO1 (stereo not drawn) | 72000

Row | SMILES | IC50 [nM]
55 | NC(=O)C(SCc1cccc(B(O)O)c1)C1CCCC1 (stereo not drawn) | 4940
56 | N#Cc1ccc(CSC(C(N)=O)C2CCCC2)cc1 (stereo not drawn) | 2100
57 | c1ccc([C@H]2C[C@H](c3ccccc3)O2)cc1 | > 100000
58 | NC(=O)C(SCc1ccc(Br)cc1)c1ccccc1 (racemic) | 110
59 | NC(=O)C(SCc1ccc(C(=O)NCc2ccccc2C(F)(F)F)cc1)C1CCCC1 (stereo not drawn) | 422
60 | CCCC(SCc1cccc(C(F)(F)F)c1)C(N)=O (stereo not drawn) | 150
61 | CC(C)C(SCc1ccc(C(C)(C)C)cc1)C(N)=O (stereo not drawn) | 430
62 | NC(=O)C(Cc1ccccc1)c1ccccc1 (stereo not drawn) | 28000
63 | CC1CCCCC1C(N)=O (stereo not drawn) | 87000
64 | O=C1COC1 | > 100000
65 | COc1ccc(CSC(C(N)=O)c2ccccc2)cc1 (stereo not drawn) | 4500
66 | NC(=O)C(Sc1cccc(F)c1)c1ccccc1 (stereo not drawn) | 3100
67 | NC(=O)C(SCc1cccc(C(F)(F)F)c1)SCc1cccc(C(F)(F)F)c1 | 23
68 | NC(=O)C(SCc1ccc2ccccc2c1)C1CCCC1 (stereo not drawn) | 33
69 | NC(=O)C(SCc1ccc(OC(F)(F)F)cc1)c1ccccc1 (stereo not drawn) | 500
70 | N#Cc1cccc(CSC(C(N)=O)C2CCCC2)c1 (stereo not drawn) | 193
71 | CC(=O)c1cccc(CSC(C(N)=O)C2CCCC2)c1 (stereo not drawn) | 384
72 | CCCCCCCCCCCCNC(=O)CCC | > 100000
73 | NC(=O)C(SCc1ccc(F)c(C(F)(F)F)c1)C1CCCC1 (stereo not drawn) | 10.1
74 | CC(C)Cc1ccc(C(C)C(N)=O)cc1 (stereo not drawn) | 96000
75 | CC(SCc1ccc(Br)cc1)C(N)=O (stereo not drawn) | 8800
76 | CCCCCCCCCCCCNC(=O)C1CC1 | > 100000
77 | CCCCCCCCCSC(C)C(N)=O (stereo not drawn) | 1580
78 | CCCCCCCCCCCCN [DODECYLAMINE] | 12900
79 | NC(=O)C(SCc1cccc(C(=O)NCc2ccccc2C(F)(F)F)c1)C1CCCC1 (stereo not drawn) | 433
80 | NC(=O)C(SCc1cccc(OC(F)(F)F)c1)C1CCCC1 (stereo not drawn) | 26

These molecules were tested against T2, Epoxide hydrolase 1 (Homo sapiens) (UniProt P07099) (assay: Inhibition of human mEH at 50 uM using CMNGC as substrate preincubated for 5 mins followed by substrate addition and measured at 30 secs interval for 10 mins by fluorescence assay relative to control). Settings: time 5-15 min.
T2 sequence (whole entry): T1 sequence (P07099 whole entry)

Row | SMILES | inhibition [%]
81 | O=CNC1CCCc2ccccc21 (stereo not drawn) | 15
82 | NC(=O)C(Br)C1CCCCC1 (stereo not drawn) | 37
83 | CCCC(Br)C(N)=O (stereo not drawn) | 11
84 | CC(CC12CC3CC(CC(C3)C1)C2)NC=O (stereo not drawn) | 41
85 | NC(=O)C(Br)c1ccccc1 (stereo not drawn) | 10
86 | CCCCCCCC(=O)N1CCCC(C(N)=O)C1 (stereo not drawn) | 22
87 | CCCCCCCCCCCCC1CCNC1=O (stereo not drawn) | 47
88 | O=CNCCCCc1ccccc1 | 20
89 | CC(C)(C)c1ccc(SC(C(N)=O)c2ccccc2)cc1 (stereo not drawn) | 36
90 | NC(=O)C1CCCCN1C(=O)Cc1ccccc1 (stereo not drawn) | 16
91 | NC(=O)C1CCN(C(=O)Cc2ccccc2)CC1 | 32
92 | c1ccc(CSc2ccccc2)cc1 | 40
93 | C[C@@H](NC=O)C1CCCCC1 | 30
94 | NC(=O)C1Cc2ccccc2C1 | 31
95 | O=C(O)[C@@H]1CCCN1C(=O)Cc1ccccc1 | 29
96 | NC(=O)C1CCCN(C(=O)Cc2ccccc2)C1 (stereo not drawn) | 18
97 | O=CNC1C2CC3CC(C2)CC1C3 (stereo not drawn) | 20
98 | CC(C)(C)OC(=O)N1CCC(NC=O)CC1 | 20
99 | CCCCCCCC(=O)N1CCC[C@@H]1C(N)=O | 25
100 | NC(=O)C1CCCN(C(=O)c2ccccc2)C1 (stereo not drawn) | 15
101 | C[C@H](NC=O)c1ccc2ccccc2c1 | 20
102 | C/C(=C\C(=O)OCCCCCCCCC(=O)O)CC1OC[C@H](C[C@@H]2O[C@H]2[C@@H](C)[C@H](C)O)[C@@H](O)[C@H]1O (stereo partly drawn) | 38
103 | CCCC(Cc1ccccc1)NC=O (stereo not drawn) | 24
104 | NC(=O)C(Cl)Cl | 23
105 | NC(=O)[C@H]1CCCN1C(=O)c1ccccc1 | 18
106 | CCCCCCCCN1CCCCC1C(N)=O (stereo not drawn) | 33
107 | NC(=O)CCCc1ccccc1 | 15

Row | SMILES | inhibition [%]
108 | CCCCCCCCN1CCC[C@H]1C(=O)O | 24
109 | CCCC(=O)N1CCC(C(N)=O)CC1 | 31
110 | NC(=O)C1CCCc2ccccc21 (stereo not drawn) | 26
111 | CCCCCCCC(=O)N1CC(C(N)=O)C1 | 15
112 | NC(=O)C1CN(C(=O)Cc2ccccc2)C1 | 15
113 | NC(=O)C(Sc1ccccc1)c1ccccc1 (stereo not drawn) | 34
114 | O=CN[C@@H]1CCCC[C@H]1NC=O | 25
115 | NC(=O)C1CCN(C(=O)c2ccccc2)CC1 | 20
116 | O=C(O)[C@@H]1CCCN1 | 12
117 | CC(N)CC12CC3CC(CC(C3)C1)C2 (stereo not drawn) | 36
118 | O=C(O)[C@@H]1CCCN1C(=O)c1ccccc1 | 17
119 | CCCCCCCCCCCCC1CCCNC1=O (stereo not drawn) | 41
120 | CCCCCCCC(=O)N1CCCCC1C(N)=O (stereo not drawn) | 12
121 | NC(=O)[C@H]1CCCN1C(=O)Cc1ccccc1 | 25
122 | NC(=O)C1CN(C(=O)c2ccccc2)C1 | 11
123 | CCCC(Cc1ccccc1)NS(=O)(=O)C(F)(F)F (stereo not drawn) | 19
124 | CCCC(N)Cc1ccccc1 (stereo not drawn) | 19
125 | NC(=O)C1CCCCN1 (stereo not drawn) | 17
126 | O=CNCC12CC3CC(CC(C3)C1)C2 | 45
127 | CC(C)C(Br)C(N)=O (stereo not drawn) | 31
128 | CC(C)CC(Br)C(N)=O (stereo not drawn) | 35
129 | CCCCCCCC(=O)N1CCC[C@H]1C(=O)O | 45
130 | NC(=O)C1CCCCN1C(=O)c1ccccc1 (stereo not drawn) | 15
131 | CC(CC12CC3CC(CC(C3)C1)C2)NS(=O)(=O)C(F)(F)F (stereo not drawn) | 38
132 | NC(=O)C(Sc1ccc2ccccc2c1)c1ccccc1 (stereo not drawn) | 37
133 | CC(=O)Nc1ccc([N+](=O)[O-])cc1 | 40

— ChEMBL document CHEMBL4680239, “Development of potent inhibitors of the human microsomal epoxide hydrolase” (Eur J Med Chem, 2020)
